# This is a sample that favours compounds with a hit; in the whole collection about 4% have one here.
# GPR7 antag: blocks human GPR7 receptor signaling. GPR7-expressing cells, fluorescence antagonist assay. P48145. actives 1.1% (n = 290,000). AID 1861. inhibition, % at 4.4 µM; in the data active = inhibition above about 16%, passing the limit was not always enough;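 note: cells stimulated with the agonist NPW; 0% = agonist with vehicle and 100% = vehicle without agonist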
# Target sequence (P48145 whole entry, looked up): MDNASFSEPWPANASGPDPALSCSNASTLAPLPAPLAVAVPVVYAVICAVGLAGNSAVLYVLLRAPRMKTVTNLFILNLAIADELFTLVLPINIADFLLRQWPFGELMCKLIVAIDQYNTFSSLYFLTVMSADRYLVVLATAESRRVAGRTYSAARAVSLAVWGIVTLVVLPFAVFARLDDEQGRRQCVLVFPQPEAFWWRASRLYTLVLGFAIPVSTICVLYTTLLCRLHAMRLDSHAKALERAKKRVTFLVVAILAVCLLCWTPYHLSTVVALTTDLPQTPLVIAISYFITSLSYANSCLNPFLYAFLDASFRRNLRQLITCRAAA
# TAAR1 ag: human TAAR1 agonism. CHO RD-HGA16 TAAR1, Fluo-8 calcium fluorescence; vehicle wells 0%, saturating PEA agonist 100%. activation, % at 3 µM. actives 0.99% (n = 360,000). AID 624467;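 active = activation above the mean activation of all test compounds in the run plus 3 SD, cut at about 38% in these data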
# Target sequence (Q96RJ0 whole entry, looked up): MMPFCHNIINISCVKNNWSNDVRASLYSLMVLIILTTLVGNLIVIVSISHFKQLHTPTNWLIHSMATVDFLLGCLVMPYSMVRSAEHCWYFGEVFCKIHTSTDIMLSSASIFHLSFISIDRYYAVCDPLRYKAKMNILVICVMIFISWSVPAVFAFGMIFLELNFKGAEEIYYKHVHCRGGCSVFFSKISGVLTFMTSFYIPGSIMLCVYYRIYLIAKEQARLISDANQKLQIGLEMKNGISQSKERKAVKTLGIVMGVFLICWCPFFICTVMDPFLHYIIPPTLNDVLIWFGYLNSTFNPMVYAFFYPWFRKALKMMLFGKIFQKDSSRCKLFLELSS
#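 test system = CHO RD-HGA16 cells carrying human TAAR1 plus Gα16 | schedule = 17-24 h seeding, 75 min 37 °C dye, 30 min RT | compound dosing = 3 µM single concentration | control set = DMSO and PEA EC100 | replicates = n 1 | signal = Fluo-8 fluorescence, 5 s baseline then 140 s kinetic read | measure = percent activation vs PEA EC100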
# TAAR1 antagonist: antagonists of human TAAR1; actives 1.5% (n = 360,000); CHO RD-HGA16 TAAR1, Fluo-8 calcium fluorescence, antagonist; inhibition, % at 3 µM;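 active = inhibition above a per-plate cutoff, the mean inhibition of test compounds on that plate plus 3 SD, cut at about 49% in these data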;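 note: 0% = DMSO plus EC80 beta-PEA response and 100% = DMSO alone without agonist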
#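 Material: CHO RD-HGA16 cells bearing hTAAR1; compound dosing: one-point dosing, 3 µM nominal final; schedule: dye loading 75 min at 37 °C, then 30 min room temperature; measured by: calcium fluorescence with Fluo-8; control set: vehicle and agonist controls; replication: n of 1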
# DAGLB inhibitor: blocks human DAGLB lipase activity | Q8NCG7 | HEK293T DAGLB membrane lysate, EnzChek fluorogenic substrate | inhibition, % at 5.17 µM | actives 0.059% (n = 340,000); in the data active = inhibition above about 34%;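 note: 0% = enzyme with vehicle and 100% = wells lacking enzyme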
# MPTP inh: blocks calcium-induced mitochondrial swelling. isolated mouse mitochondria, Ca2+ swelling absorbance, 30 min. inhibition, % at 10 µM. actives 1.4% (n = 360,000). AID 602449;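 active = inhibition of 50% or more, scaled per plate between neutral and stimulator controls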;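 note: 0% = DMSO wells given calcium and 100% = 1 mM EGTA wells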
# TAAR1 ag confirm: human TAAR1 agonism, confirmed. activation, % at 3 µM. actives 82% (n = 2,400). CHO RD-HGA16 TAAR1, Fluo-8 calcium fluorescence; scaled: DMSO 0%, maximal phenethylamine 100%. shares compounds with TAAR1 ag;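 active = activation above a cutoff set at the run's mean compound activation plus 3 SD, cut at about 39% in these data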
# Ga16 nonsel ag: counter-screen for TAAR1 agonists: nonselective agonists in parental cells. shares compounds with TAAR1 ag. CHO-Ga16 parental, Fluo-8 calcium fluorescence; normalized to maximal ATP response, DMSO zero. activation, % at 3 µM. actives 50% (n = 2,400);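 active = activation above the run cutoff, the mean activation over all tested wells plus 3 SD, cut at about 12% in these data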;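 note: 0% = DMSO wells and 100% = maximal ATP response on the peak over basal ratio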
# TAAR1 desensitize: TAAR1 response desensitization, agonist counter-screen | shares compounds with TAAR1 ag | CHO RD-HGA16 hTAAR1, Fluo-8 calcium, beta-PEA response inhibition | inhibition, % at 3 µM | actives 46% (n = 2,400) | AID 651951;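 active = inhibition above the run cutoff, the mean inhibition of all test compounds plus 3 SD, cut at about 49% in these data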;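 note: beta-PEA stimulus applied at its EC80; loss of beta-PEA calcium signal after compound pretreatment read as receptor desensitization; 0% = DMSO with beta-PEA at EC80 and 100% = DMSO alone without agonist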
# Ga16 nonsel ant: nonselective Ga16 antagonist in TAAR1 agonist counter-screen. shares compounds with TAAR1 ag. CHO-Ga16 ATP-induced calcium, Fluo-8 fluorescence. inhibition, % at 3 µM. actives 39% (n = 2,400);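 active = inhibition above the plate's mean compound inhibition plus 3 SD, computed per plate, cut at about 22% in these data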;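 note: 0% = EC80 ATP with DMSO and 100% = DMSO wells without ATP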
# * hit, by the source's call; . = no result shown.
SMILES,GPR7 antag,TAAR1 ag,TAAR1 antagonist,DAGLB inhibitor,MPTP inh,TAAR1 ag confirm,Ga16 nonsel ag,TAAR1 desensitize,Ga16 nonsel ant
Cc1cc(O)ccc1-c1cccc2nccn12,.,5.6,-24.2,.,-0.8,.,.,.,.
Cc1sc(NC(=O)c2ccco2)c(C(c2cccnc2)N2CCC(C)CC2)c1C (centres undefined),20.2*,62.1*,27.1,2.8,0.8,54.3*,21.7*,38.1,23.0*
O=C(CCn1c(=S)[nH]c2cc3c(cc2c1=O)OCO3)NCCc1ccccc1Cl,.,73.5*,41.0,-0.1,0.9,91.6*,1.7,78.1*,6.7
N#C/C(=C\c1ccc(N2CCOCC2)o1)C(=O)Nc1ccc(O)cc1,7.0,57.9*,31.0,.,-0.8,21.2,19.4*,21.9,28.0*
CCCCN1Cc2cc(C(=O)c3cc(F)ccc3O)cnc2NC1=O,-15.2,82.1*,9.0,-0.9,-1.7,53.1*,23.8*,25.0,16.2
COc1cccc([C@@H](NC(=O)C(F)(F)F)[C@@H]2CCCC=C2c2ccccc2)c1,.,0.4,-2.4,.,.,.,.,.,.
O=C(NCCc1ccccc1)C(=O)NCC1CCCN1S(=O)(=O)c1cccs1 (centres undefined),.,88.7*,68.7*,-0.5,-1.4,98.0*,9.1,94.6*,26.6*
CCC(=O)NNC(=O)c1cc(COc2cc(Cl)cc(Cl)c2)on1,-6.5,55.5*,19.2,-0.6,0.3,39.8*,21.5*,21.0,16.3
O=C(O)CCC(=O)Nc1ccccc1C(=O)NCCc1ccccc1,3.6,6.0,1.7,2.3,-1.4,.,.,.,.
Cc1nn(-c2ccccc2)c(C)c1NC(=O)COC(=O)c1ccc(NC(=O)CC#N)cc1,-17.1,10.5,28.4,-1.4,-0.7,.,.,.,.
Oc1ccc(C=NCCc2ccccc2)cc1,-5.1,.,.,-4.9,1.9,.,0.3,.,-4.1
c1ccc(CCc2ccccc2-c2nc(-c3cccnc3)no2)cc1,-6.9,8.1,18.6,-27.4,11.6,.,.,.,.
CCOC(=O)NC(=O)CSc1nc2ccc([N+](=O)[O-])cc2[nH]1,-3.6,7.0,-9.0,-2.6,0.1,.,.,.,.
CCc1cc(C(=O)Cc2cnn(-c3ccccc3)c2)c(O)cc1O,-25.5,48.9*,62.9*,-3.8,44.8,50.0*,48.2*,80.4*,52.4*
CCN1C(=O)[C@H]2[C@@H](c3ccc(C)cc3)N3C(=O)N(c4ccccc4)C(=O)[C@@]3(CC)[C@H]2C1=O,-4.9,7.2,1.4,1.4,-1.1,.,.,.,.
CCOc1ccc(NC2=NCC(=O)N2CCc2ccccc2)cc1,0.3,70.2*,43.9,-3.9,0.2,81.0*,41.5*,81.8*,52.3*
COc1cccc(C(=O)N[C@H](C(=O)N2CCC[C@H]2C(=O)NCCc2ccccc2Cl)C(C)C)c1,.,71.2*,77.6*,.,.,85.1*,3.6,94.6*,7.6
CCCc1cc(=O)[nH]c(SCC(=O)N2CCc3ccccc3C2)n1,.,85.4*,55.1*,1.5,0.6,91.7*,4.9,29.0,-0.2
COC(=O)[C@]12C[C@H](CC(=O)NCc3cccc4ccccc34)C(=O)N(CCC3=CCCCC3)C1=C[C@H](COCc1ccccc1)O[C@@H]2C,.,0.3,-5.3,.,.,.,.,.,.
CN(C)S(=O)(=O)N1CCC(Oc2ccc(C(=O)NC3CCOC(C)(C)C3)cc2)CC1 (centres undefined),-4.3,2.5,-1.9,-0.2,-1.3,.,.,.,.
O=C(C1CCN(S(=O)(=O)c2cccc3cccnc23)CC1)N1CCCC1,.,2.3,1.3,-0.6,-0.6,.,.,.,.
Oc1c(C(c2ccc(F)cc2)N2CCc3ccccc3C2)sc2ncnn12 (centres undefined),1.3,.,.,-0.1,-0.9,.,7.0,.,12.9
C/C(=C\C=C(C#N)C#N)c1cc(C#N)c(N)o1,-4.5,99.1*,37.4,11.6,13.7,29.7,33.4*,27.4,25.3*
CC(C)=C1C2CCC1C(C(=O)NCCc1ccccc1)C2C(=O)O (centres undefined),-9.7,62.2*,87.5*,-1.5,0.2,80.1*,3.8,90.0*,4.1
CCCNC(=O)Cn1sc2nc(C)cc(C)c2c1=O,-14.7,52.2*,-12.7,1.5,-0.7,36.5,20.6*,23.6,18.0
SMILES,GPR7 antag,TAAR1 ag,TAAR1 antagonist,DAGLB inhibitor,MPTP inh,TAAR1 ag confirm,Ga16 nonsel ag,TAAR1 desensitize,Ga16 nonsel ant
CN1OC[C@@H]2CN[C@H](c3ccc(-n4ccnc4)cc3)C[C@@H]21,.,3.2,-24.9,.,.,.,.,.,.
Fc1ccc(NC(=S)NC2CCN(Cc3ccccc3)CC2)cc1,3.7,9.7,-15.3,-1.4,0.4,.,.,.,.
CCOC(=O)N[C@H](C(=O)N1CCC[C@H]1C(=O)NCCc1ccccc1Cl)c1ccccc1,.,68.9*,63.6*,.,.,84.5*,1.7,83.3*,5.8
O=C(CSc1ccc2c(c1)OCCO2)NCc1ccccc1,2.4,9.3,-6.2,-1.3,1.3,.,.,.,.
COC(=O)[C@@]12C[C@@H](CC(=O)N3CCN(C(=O)C4CC4)CC3)C(=O)N(Cc3ccc4c(c3)OCO4)C1=CCC(C)(C)C2,.,5.7,-32.8,.,-0.7,.,.,.,.
COc1ccc(NC(=O)NCCCN2CCC(Cc3ccccc3)CC2)cc1,12.7,8.0,-14.0,-5.2,0.5,.,.,.,.
CN(CCOC(=O)c1ccc2c(c1)OCCO2)C(C)(C)C,-4.6,10.6,10.9,-2.3,2.9,.,.,.,.
O=S(=O)(CCNCCc1ccccc1)NC1CCCCC1,.,42.5*,13.0,0.0,0.2,59.8*,0.9,17.3,-1.7
Cc1ccc(C(=O)Nn2c(O)c(C=C3N=c4ccccc4=N3)sc2=S)cc1,-0.2,53.6*,34.9,2.0,-1.2,51.8*,3.1,59.0*,22.6*
O=C(CN1CCN(c2ccccc2)CC1)Nc1ccccc1C(=O)NCCc1ccccc1,.,76.3*,87.9*,-3.5,1.1,81.9*,7.1,75.1*,32.0*
Cc1nonc1OCCNc1ccc([N+](=O)[O-])cc1,1.9,3.5,19.2,-2.3,1.9,.,.,.,.
COCc1cc(N2CCN(C(=O)OC(C)(C)C)C[C@@H]2C)ccc1N1CCN(Cc2ccccc2)[C@@H](C)C1,.,0.1,-26.9,.,.,.,.,.,.
O=C(Nc1ccccc1)Nc1nccs1,16.2,47.3*,18.2,0.7,8.5,85.2*,2.9,49.1*,7.4
COc1ccccc1Cn1c(C)c(C(=O)NCc2ccc(C#N)cc2)sc1=O,.,133.6*,94.3*,.,-3.2,106.0*,69.1*,78.3*,44.9*
